Source: PubChem BioAssay (Broad Institute)
Shown are actives, neighbours in structure and some others; about 1.6% of the full set was active somewhere.
RAD54 branch: inhibitors of human RAD54 branch migration | RAD54 Holliday junction branch migration, FAM/BHQ fluorescence | Q92698 | 360,000 tested, 0.14% active | inhibition, % at 10.4 µM | AID 602329;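 active = mean normalized replicate activity at least 40 and at least half of replicates scoring 40 or more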;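 also: inhibitors cause a drop in the FAM fluorescence signal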
Target sequence (Q92698 whole entry, looked up): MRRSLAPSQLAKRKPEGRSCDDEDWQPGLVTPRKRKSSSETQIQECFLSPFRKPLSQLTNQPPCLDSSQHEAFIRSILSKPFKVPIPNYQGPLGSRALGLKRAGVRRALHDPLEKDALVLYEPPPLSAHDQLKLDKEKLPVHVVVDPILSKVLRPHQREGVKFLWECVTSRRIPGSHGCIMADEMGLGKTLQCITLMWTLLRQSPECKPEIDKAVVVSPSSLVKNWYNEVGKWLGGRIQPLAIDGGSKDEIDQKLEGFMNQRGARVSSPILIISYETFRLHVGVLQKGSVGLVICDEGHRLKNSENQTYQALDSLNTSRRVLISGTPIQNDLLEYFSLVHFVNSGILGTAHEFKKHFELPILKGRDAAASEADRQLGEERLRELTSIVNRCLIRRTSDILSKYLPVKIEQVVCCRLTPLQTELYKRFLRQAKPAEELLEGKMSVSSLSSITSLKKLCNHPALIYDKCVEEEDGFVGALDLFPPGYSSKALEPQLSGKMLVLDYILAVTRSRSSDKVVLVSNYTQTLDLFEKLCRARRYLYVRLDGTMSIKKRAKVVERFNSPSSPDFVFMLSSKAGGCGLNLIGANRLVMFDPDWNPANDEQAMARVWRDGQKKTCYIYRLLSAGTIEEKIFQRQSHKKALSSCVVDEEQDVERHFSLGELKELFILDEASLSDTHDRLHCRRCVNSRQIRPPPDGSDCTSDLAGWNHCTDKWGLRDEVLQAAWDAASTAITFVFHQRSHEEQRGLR
PvdQ acylase: blocks Pseudomonas aeruginosa PvdQ acylase activity. purified PvdQ acylase, fluorescence plate reader. inhibition, % at 10 µM. 340,000 tested, 0.063% active. AID 488965; in the data active = inhibition above about 30%, passing the limit was not always enough
SR-BI uptake up: activators of SR-BI mediated HDL lipid uptake | AID 504775 | activation, % at 12.5 µM | 320,000 tested, 0.096% active | CHO ldlA[mSR-BI] cells, DiI-HDL uptake fluorescence, 3 h; 100 = double the neutral-control signal;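 active = mean replicate activation of at least 60% and every replicate at or above 60%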
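Test system: SR-BI-overexpressing, LDLR-lacking CHO cells; Also added: labelled HDL, 10 µg/mL; Measured by: bottom-read cell fluorescence after medium removal, ex 550/em 595 nm; Timing: 3 h uptake period with compound, 37 °C; Buffer or medium: F12, 0.5% BSA, 25 mM HEPES; Doses: single compound concentration, delivered by pin transfer.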
dFosB act-1: activators of mouse delta FosB homodimer; P13346; purified delta FosB, TAMRA-CDK5 oligo fluorescence polarization; percent of positive-control signal above neutral wells; activation, % at 25 µM; 340,000 tested, 0.99% active;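 active = mean activation above about 17%, with every replicate also reaching it, limit read from the data, passing the limit was not always enough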
SR-BI HDL uptake: inhibitors of mouse SR-BI mediated HDL lipid uptake; Q61009; ldlA[mSR-BI] CHO cells, DiI-HDL uptake fluorescence, 3 h; inhibition, % at 12.5 µM; 320,000 tested, 0.96% active; AID 488896;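 active = mean replicate inhibition of at least 70% and a set share of replicates each scoring 70 or more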
S100A4 inh HTS: inhibitors of human S100A4 binding to myosin IIA peptide; 360,000 tested, 0.14% active; inhibition, % at 10.7 µM; S100A4/TAMRA-MyoIIA peptide fluorescence polarization;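 active = mean inhibition of at least 70% across replicates, with every replicate also reaching that level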
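Compound dosing: one dose per compound; test system: human S100A4 monomer with TAMRA-labelled myosin IIA peptide; probe or stimulus: TAMRA-labelled myosin IIA heavy-chain peptide probe, 5 nM; medium: HEPES buffer with Ca2+, pH 7.2; schedule: 5 min incubation before reading; benchmarks: neutral control DMSO, positive control TFP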
dFosB act-2: delta FosB (mouse) homodimer activation | shares compounds with dFosB act-1 | purified delta FosB, TAMRA-CDK5 oligo fluorescence polarization; normalised: neutral wells 0, positive control 100 | activation, % at 24.9 µM | 2,400 tested, under 10 active;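 active = highest replicate activation at or above 34% and every replicate reaching that threshold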;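 also: higher polarization means more probe DNA bound by delta FosB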
Numbers stand for hits; - = inactive; . = not tested or not shown.

SMILES | RAD54 branch | PvdQ acylase | SR-BI uptake up | dFosB act-1 | SR-BI HDL uptake | S100A4 inh HTS | dFosB act-2
O=C(CCc1nc2ccccc2c(=O)[nH]1)NCCN1C(=O)S/C(=C\c2ccc(OC(F)F)cc2)C1=O | - | - | - | 47 | - | - | -
CCCNC(=O)c1cc(S(=O)(=O)N2CCc3ccccc32)cn1C | - | - | - | - | - | - | .
O=C(Cc1sc(-c2ccccc2Cl)nc1-c1ccccc1)Nc1ccccc1 | - | - | - | - | - | . | .
COc1ccc(C(=O)N/N=C/c2cn[nH]c2-c2ccc(OC)cc2OC)cc1 | - | - | - | 17.2 | - | - | -
C[C@H]1CN([C@@H](C)CO)C(=O)c2cc(-c3cncnc3)cnc2O[C@H]1CN(C)C(=O)c1cccc(F)c1 | - | . | . | . | . | - | .
CC(=O)N(C)C[C@H]1Oc2cc(C#CCN(C)C)ccc2S(=O)(=O)N([C@H](C)CO)C[C@@H]1C | - | . | . | . | . | - | .
Cc1ccc(CNC(=O)c2nnn(CC(=O)Nc3cc(C)cc(C)c3)c2N)cc1 | - | - | - | 88 | - | - | -
COc1cc(C(=O)NCc2ccc(-c3nc4ccccc4o3)cc2)cc(OC)c1OC | - | - | - | 27 | - | . | -
Cc1cc(C)cc(NC(=O)Cn2nnc(C(=O)NCc3ccc4c(c3)OCO4)c2N)c1 | - | - | - | 77 | - | - | -
Cc1cccc2c1N(C(=O)c1ccco1)C(C)(C)c1ssc(=S)c1-2 | - | - | - | - | - | . | .
Cc1cc(C)nc(N/N=C/c2cccc(Cl)c2)n1 | . | - | - | - | - | - | .
CCOc1cc(NC(=O)c2ccco2)c(OCC)cc1NC(=O)c1cc(OC)c(OC)c(OC)c1 | - | - | - | - | - | . | .
C[C@H]1CN([C@@H](C)CO)C(=O)Cc2cc(NS(=O)(=O)c3ccc(F)cc3)ccc2O[C@@H]1CN(C)C | - | . | . | . | . | - | .
O=C(C[C@H]1CC[C@H](NS(=O)(=O)c2ccccc2)[C@H](CO)O1)NCCN1CCCCC1 | - | . | . | . | . | - | .
Cc1ccccc1C(=O)NNC(=O)CSc1nc(-c2ccccc2)cc(=O)[nH]1 | . | - | - | 40.3 | - | - | -
CCCCN(CCCC)c1ncnc2nc[nH]c12 | . | - | - | - | - | - | .
O=C(CNC(=O)c1ccc(Cl)cc1)OCC(=O)c1ccc2c(c1)OCCO2 | - | - | - | - | - | - | .
Cc1[nH]c2ccccc2c1C(=O)CN1C(=O)C(=O)N(C2CCCC2)C1=O | - | - | - | 47 | - | - | -
COc1ccccc1-c1ccc2c(c1)O[C@@H](CN(C)C(=O)c1ccccc1)[C@@H](C)CN([C@@H](C)CO)S2(=O)=O | - | . | . | . | . | - | .
CC(=O)Nc1ccc(Sc2ncccc2C(=O)Nc2cc(Cl)cc(Cl)c2)cn1 | - | - | - | 81.7 | - | - | -
C[C@H](CO)N1C[C@H](C)[C@@H](CN(C)S(=O)(=O)c2cn(C)cn2)Oc2ccc(NS(=O)(=O)c3cccs3)cc2CC1=O | - | . | . | . | . | - | .
C[C@@H]1CN([C@H](C)CO)S(=O)(=O)c2ccc(C#C[C@@H](C)O)cc2O[C@H]1CN(C)C(=O)Nc1ccccc1 | - | . | . | . | . | - | .
COC(=O)c1sc2ncccc2c1OCc1c(Cl)cccc1Cl | - | - | - | 35 | - | . | -
CCc1nc(-c2ccc(OC)c(OC)c2)cc2cc(OC)c(OC)cc12 | . | - | - | - | - | - | .
CCC(=O)Nc1cccc(NC(=O)c2ccc3c(c2)OCO3)c1 | - | - | - | 28 | - | . | -
SMILES | RAD54 branch | PvdQ acylase | SR-BI uptake up | dFosB act-1 | SR-BI HDL uptake | S100A4 inh HTS | dFosB act-2
CCOc1ccccc1C(=O)NCC(=O)OCC(=O)c1ccc2c(c1)OCCO2 | - | - | - | 18 | - | . | -
O=C(C1CC1)N1CC2(C1)[C@H](c1ccccc1)[C@@H](CO)N2C(=O)CC1CC1 | . | . | . | . | . | - | .
COc1cc2ccccc2cc1C(=O)N(CCN(C)C)c1nc2ccc(Br)cc2s1 | - | - | - | 44 | - | - | -
O=C(C[C@H]1CC[C@H](NC(=O)C2CCC2)[C@@H](CO)O1)NC1CCC1 | - | . | . | . | . | - | .
COc1ccc(-c2cc(C(=O)Nc3cc(S(=O)(=O)N4CCOCC4)ccc3N3CCOCC3)c3ccccc3n2)cc1 | . | - | - | 34 | - | - | -
COc1ccc2nc(NC(=O)CSc3nnnn3C)sc2c1 | . | - | - | - | - | - | .
COc1ccc2c3c([nH]c2c1)[C@H](CO)N(C(=O)c1ccc(F)cc1)CC31CN(Cc2cccnc2)C1 | . | . | . | . | . | - | .
Cc1c(NC(=O)Cc2ccccc2)cccc1C(=O)NN1C(=O)c2ccccc2C1=O | - | - | - | 23 | - | - | -
O=C(C[C@H]1CC[C@@H](NC(=O)c2ccc(F)cc2)[C@H](CO)O1)NCc1ccncn1 | - | . | . | . | . | - | .
CCc1ccc(C(O)c2ncc(-c3cccc(C(F)(F)F)c3)[nH]2)cc1 (stereo unspecified) | - | . | . | . | . | - | .
Cc1cc(N/N=C/c2cccc(Cl)c2)nc(NCc2ccccc2)n1 | - | - | - | 41 | - | . | -
C[C@H](CO)N1C[C@H](C)[C@@H](CN(C)Cc2ccccc2)Oc2c(NC(=O)c3cnccn3)cccc2C1=O | - | . | . | . | . | - | .
COCCNc1nc2cc(-c3ccsc3)sc2c(=O)n1C | - | . | . | . | . | - | .
COc1cc(C(=O)NCc2ccc(-c3nc4ccccc4s3)cc2)cc(OC)c1OC | . | - | - | - | - | - | .
Cc1nn(-c2ccccn2)c2nc(-c3cccs3)cc(C(=O)N3CCOCC3)c12 | . | - | - | - | - | . | .
C[C@H]1CN([C@@H](C)CO)S(=O)(=O)c2ccc(-c3cccc(F)c3)cc2O[C@H]1CN(C)CC1CC1 | - | . | . | . | . | - | .
Cc1ccc(C)c(N2C(=O)c3cc(N4CCOCC4)c([N+](=O)[O-])cc3C2=O)c1 | - | - | . | - | . | - | .
COc1ccc(N2CCc3c(C)nc4c(OC)cc(OC)cc4c32)c(OC)c1 | - | - | - | - | - | . | .
COc1ccc(C(=O)Nc2nnc(S(=O)(=O)N(C)Cc3ccc(F)cc3)s2)cc1OC | - | - | - | 23 | - | - | -
CN(C)CCCN(C(=O)c1ccc2c(c1)CCCC2)c1nc2cc3c(cc2s1)OCO3 | - | - | - | 26 | - | - | -
